Reference: ChEMBL document CHEMBL5724801, “EUbOPEN Chemogenomics Library - Multiplex” (2024)
Values joined by “and” are separate entries in the source; they are usually repeats but may differ in a detail not shown here. Equal entries are not always repeated.

How the values were obtained:
HEK-293T = experiment: Multiplex assay against HEK293T; assay type: toxicity, cell-based; details: human
How it was run: (§1)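 Per cents of healthy-nucleus cells form the tubulin, mitochondrial-mass and membrane-permeability phenotype values. Live cells were stained at seeding with Hoechst33342, BioTracker Green Microtubule Cytoskeleton Dye, MitoTracker Red and Annexin V Alexa Fluor 680. After compound addition they were imaged on a CQ1 microscope at 37°C and 5% CO2, and CellPathfinder machine-learning gating split them into Hoechst high-intensity objects or normal cells, normal cells into healthy, pyknosed or fragmented nuclei, and pyknosed cells into mitotic or apoptotic.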

U2OS = experiment: Multiplex assay against U2OS; assay type: toxicity, cell-based; details: human; how it was run: as §1
[1] = 24 h, 1 µM, compound concentration 1 uM
[2] = 24 h, 10 µM, compound concentration 10 uM
[3] = 48 h, 1 µM, compound concentration 1 uM
[4] = 48 h, 10 µM, compound concentration 10 uM
[5] = 12 h, 1 µM, compound concentration 1 uM
[6] = 12 h, 10 µM, compound concentration 10 uM

With CCCCCN1C(=O)C2(COc3cc4c(cc32)OCO4)c2ccccc21 (stereo not drawn) the “Population Normal (%)” value (HEK-293T; [1]) was 100% and 99.49%, the “Population Tubulin-Different-Phenotype (%)” value (HEK-293T; [1]) was 11.86% and 4.05% and the “Total Cell Count” value (HEK-293T; [1]) was 518 and 197. The “Population Apoptotic (%)” value (HEK-293T; [2]) was 19.31% and 11.94%, the “Population Fragmented Nuclei (%)” value (HEK-293T; [2]) was 1.12% and 2.34% and the “Population Hoechst High Intensity Objects (%)” value (HEK-293T; [2]) was 0.22% and 0%. For the same compound, the “Population Membrane Permeable-Phenotype (%)” value (HEK-293T; [2]) was 1.34% and 0%, the “Population Mitochondria Different-Phenotype (%)” value (HEK-293T; [2]) was 25.5% and 21.21% and the “Population Mitotic Cells (%)” value (HEK-293T; [2]) was 80.69% and 88.06%. For the same compound, the “Population Normal (%)” value (HEK-293T; [2]) was 99.78% and 100%, the “Population Pyknosed Nuclei (%)” value (HEK-293T; [2]) was 32.37% and 78.36% and the “Population Tubulin-Different-Phenotype (%)” value (HEK-293T; [2]) was 30.2% and 15.15%. For the same compound, the “Total Cell Count” value (HEK-293T; [2]) was 449 and 171, the “Population Apoptotic (%)” value (HEK-293T; [3]) was 9.4% and 23.88% and the “Population Fragmented Nuclei (%)” value (HEK-293T; [3]) was 2.17% and 2.27%. The “Population Healthy Nuclei (%)” value (HEK-293T; [3]) was 88.04% and 75.97%, the “Population Hoechst High Intensity Objects (%)” value (HEK-293T; [3]) was 0% and 0.65% and the “Population Membrane Permeable-Phenotype (%)” value (HEK-293T; [3]) was 4.37% and 2.99%. For the same compound, the “Population Mitochondria Different-Phenotype (%)” value (HEK-293T; [3]) was 13.77% and 12.82%, the “Population Mitotic Cells (%)” value (HEK-293T; [3]) was 90.6% and 76.12% and the “Population Normal (%)” value (HEK-293T; [3]) was 100% and 99.35%. The “Population Pyknosed Nuclei (%)” value (HEK-293T; [3]) was 9.78% and 21.75%, the “Population Fragmented Nuclei (%)” value (HEK-293T; [4]) was 2.44% and 0.93% and the “Population Healthy Nuclei (%)” value (HEK-293T; [4]) was 80.51% and 57.41%. The “Population Hoechst High Intensity Objects (%)” value (HEK-293T; [4]) was 0%, the “Population Membrane Permeable-Phenotype (%)” value (HEK-293T; [4]) was 5.04% and 0% and the “Population Mitochondria Different-Phenotype (%)” value (HEK-293T; [4]) was 42.8% and 31.45%. The “Population Mitotic Cells (%)” value (HEK-293T; [4]) was 93.2% and 75.56%, the “Population Normal (%)” value (HEK-293T; [4]) was 100% and the “Population Pyknosed Nuclei (%)” value (HEK-293T; [4]) was 17.05% and 41.67%. For the same compound, the “Population Apoptotic (%)” value (U2OS; [5]) was 29.41% and 64%, the “Population Fragmented Nuclei (%)” value (U2OS; [5]) was 1.7% and 1.92% and the “Population Healthy Nuclei (%)” value (U2OS; [5]) was 87.47% and 82.05%. The “Population Hoechst High Intensity Objects (%)” value (U2OS; [5]) was 0%, the “Population Membrane Permeable-Phenotype (%)” value (U2OS; [5]) was 0.49% and 3.91% and the “Population Mitochondria Different-Phenotype (%)” value (U2OS; [5]) was 0.24% and 7.81%. The “Population Mitotic Cells (%)” value (U2OS; [5]) was 70.59% and 36%, the “Population Normal (%)” value (U2OS; [5]) was 100% and the “Population Pyknosed Nuclei (%)” value (U2OS; [5]) was 10.83% and 16.03%. The “Population Tubulin-Different-Phenotype (%)” value (U2OS; [5]) was 0.49% and 0%, the “Population Apoptotic (%)” value (U2OS; [6]) was 35.71% and 31.82% and the “Population Fragmented Nuclei (%)” value (U2OS; [6]) was 1.52% and 0%. For the same compound, the “Population Healthy Nuclei (%)” value (U2OS; [6]) was 91.37% and 84.93%, the “Population Hoechst High Intensity Objects (%)” value (U2OS; [6]) was 0% and the “Population Membrane Permeable-Phenotype (%)” value (U2OS; [6]) was 1.94% and 4.84%. For the same compound, the “Population Mitotic Cells (%)” value (U2OS; [6]) was 64.29% and 68.18%, the “Population Normal (%)” value (U2OS; [6]) was 100% and the “Population Pyknosed Nuclei (%)” value (U2OS; [6]) was 7.11% and 15.07%. The “Population Tubulin-Different-Phenotype (%)” value (U2OS; [6]) was 2.22% and 2.42%, the “Total Cell Count” value (U2OS; [6]) was 394 and 146 and the “Population Apoptotic (%)” value (U2OS; [1]) was 41.07% and 40%. For the same compound, the “Population Fragmented Nuclei (%)” value (U2OS; [1]) was 1.74% and 2.44%, the “Population Healthy Nuclei (%)” value (U2OS; [1]) was 89.42% and 80.49% and the “Population Hoechst High Intensity Objects (%)” value (U2OS; [1]) was 0%. The “Population Membrane Permeable-Phenotype (%)” value (U2OS; [1]) was 0.88% and 2.42%, the “Population Mitochondria Different-Phenotype (%)” value (U2OS; [1]) was 0% and 7.27% and the “Population Mitotic Cells (%)” value (U2OS; [1]) was 58.93% and 60%. For the same compound, the “Population Normal (%)” value (U2OS; [1]) was 100%, the “Population Pyknosed Nuclei (%)” value (U2OS; [1]) was 8.85% and 17.07% and the “Population Tubulin-Different-Phenotype (%)” value (U2OS; [1]) was 0.18% and 1.82%. The “Population Apoptotic (%)” value (U2OS; [2]) was 23.33% and 32.14%, the “Population Fragmented Nuclei (%)” value (U2OS; [2]) was 2.09% and 1.2% and the “Population Healthy Nuclei (%)” value (U2OS; [2]) was 86.5% and 81.93%. The “Population Hoechst High Intensity Objects (%)” value (U2OS; [2]) was 0%, the “Population Membrane Permeable-Phenotype (%)” value (U2OS; [2]) was 1.1% and 8.09% and the “Population Mitotic Cells (%)” value (U2OS; [2]) was 76.67% and 67.86%. The “Population Normal (%)” value (U2OS; [2]) was 100%, the “Population Pyknosed Nuclei (%)” value (U2OS; [2]) was 11.41% and 16.87% and the “Population Tubulin-Different-Phenotype (%)” value (U2OS; [2]) was 2.42% and 3.68%. The “Population Apoptotic (%)” value (U2OS; [3]) was 40.17% and 47.5%, the “Population Fragmented Nuclei (%)” value (U2OS; [3]) was 3.56% and 1.97% and the “Population Healthy Nuclei (%)” value (U2OS; [3]) was 86.74% and 86.8%. The “Population Hoechst High Intensity Objects (%)” value (U2OS; [3]) was 0%, the “Population Membrane Permeable-Phenotype (%)” value (U2OS; [3]) was 0.86% and 1.29% and the “Population Mitochondria Different-Phenotype (%)” value (U2OS; [3]) was 0% and 3.56%. The “Population Mitotic Cells (%)” value (U2OS; [3]) was 59.83% and 52.5%, the “Population Normal (%)” value (U2OS; [3]) was 100% and the “Population Pyknosed Nuclei (%)” value (U2OS; [3]) was 9.69% and 11.24%. The “Population Tubulin-Different-Phenotype (%)” value (U2OS; [3]) was 0.38% and 0.97%, the “Population Apoptotic (%)” value (U2OS; [4]) was 41.89% and 71.05% and the “Population Fragmented Nuclei (%)” value (U2OS; [4]) was 2.63% and 1.47%. The “Population Healthy Nuclei (%)” value (U2OS; [4]) was 89.58% and 84.56%, the “Population Hoechst High Intensity Objects (%)” value (U2OS; [4]) was 0% and the “Population Membrane Permeable-Phenotype (%)” value (U2OS; [4]) was 0.71% and 3.91%. The “Population Mitotic Cells (%)” value (U2OS; [4]) was 58.11% and 28.95%, the “Population Normal (%)” value (U2OS; [4]) was 100% and the “Population Pyknosed Nuclei (%)” value (U2OS; [4]) was 7.79% and 13.97%. The “Population Tubulin-Different-Phenotype (%)” value (U2OS; [4]) was 1.29% and 1.74%.
